Source: ChEMBL document CHEMBL4138155, “Design, synthesis and biochemical evaluation of novel multi-target inhibitors as potential anti-Parkinson agents” (Eur J Med Chem, 2018)

Experiments:
[1] = biological target: T1, Amine oxidase [flavin-containing] B (Homo sapiens, UniProt P27338); assay: Reversible inhibition of recombinant human MAO-B assessed as residual activity at 4 times IC50 using kynuramine as substrate pre-incubated for 15 mins followed by 2 fold dilution of compound for 24 hrs and subsequent substrate addition measured after 20 mins by fluorescence assay relative to control
T1 sequence (P27338 whole entry): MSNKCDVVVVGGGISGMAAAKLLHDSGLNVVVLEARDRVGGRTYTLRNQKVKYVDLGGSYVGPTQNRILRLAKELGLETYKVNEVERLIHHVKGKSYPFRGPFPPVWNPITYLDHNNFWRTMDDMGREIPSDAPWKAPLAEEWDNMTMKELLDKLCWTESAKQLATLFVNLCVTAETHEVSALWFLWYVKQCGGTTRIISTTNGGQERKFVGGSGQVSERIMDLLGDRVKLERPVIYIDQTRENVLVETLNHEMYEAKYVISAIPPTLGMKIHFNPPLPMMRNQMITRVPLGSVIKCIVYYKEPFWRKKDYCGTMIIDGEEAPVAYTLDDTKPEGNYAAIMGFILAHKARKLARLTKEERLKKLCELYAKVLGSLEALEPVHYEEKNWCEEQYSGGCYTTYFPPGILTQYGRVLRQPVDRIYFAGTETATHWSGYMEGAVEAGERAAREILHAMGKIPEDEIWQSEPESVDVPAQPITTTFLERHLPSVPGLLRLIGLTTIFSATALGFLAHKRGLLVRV

[2] = biological target: T1, Amine oxidase [flavin-containing] B; assay: Competitive inhibition of recombinant human MAO-B using kynuramine as substrate pre-incubated for 15 mins followed by 2 fold compound dilution for 24 hrs and subsequent substrate addition measured after 20 mins by Lineweaver-Burk plot analysis
How it was run: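 20 min at 37 °C, NaOH stop, 4-hydroxyquinoline fluorescence read. Six Lineweaver-Burk plots; Ki from x-intercept of slope versus inhibitor concentration.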

[3] = Antioxidant activity assessed as total antioxidant capacity after 90 mins by phosphomolybdenum method; format: functional
How it was run: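 Sample combined with reagent of 0.6 M sulphuric acid, 28 mM sodium phosphate and 4 mM ammonium molybdate; heated 90 min at 95 °C, absorbance at 695 nm. EC50 = concentration giving absorbance 0.5; trolox as reference.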

[4] = biological target: T1, Amine oxidase [flavin-containing] B; assay: Inhibition of recombinant human MAO-B assessed as residual activity at 4 times IC50 using kynuramine as substrate pre-incubated for 15 mins substrate addition measured after 20 mins by fluorescence assay relative to control
[5] = Antioxidant activity assessed as ferric ion reducing activity using Fe3+-TPTZ after 30 mins by FRAP assay; format: functional
How it was run: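 FRAP reagent: acetate buffer (0.3 M, pH 3.6), TPTZ (10 mM) in 40 mM HCl and FeCl3 (20 mM), 10:1:1 v/v/v. Sample added, 30 min at room temperature, absorbance at 593 nm. Expressed as EC50.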

[6] = Antioxidant activity assessed as DPPH radical scavenging activity after 30 mins; format: functional
How it was run: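 Sample added to 0.004% DPPH in methanol, kept 30 min in the dark at room temperature, absorbance read at 517 nm. IC50 taken as the concentration scavenging 50% of DPPH radicals; trolox as reference.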

[7] = biological target: T2, Amine oxidase [flavin-containing] A (Homo sapiens, UniProt P21397); assay: Inhibition of recombinant human MAO-A using kynuramine as substrate after 20 mins by fluorescence assay
T2 sequence (P21397 whole entry): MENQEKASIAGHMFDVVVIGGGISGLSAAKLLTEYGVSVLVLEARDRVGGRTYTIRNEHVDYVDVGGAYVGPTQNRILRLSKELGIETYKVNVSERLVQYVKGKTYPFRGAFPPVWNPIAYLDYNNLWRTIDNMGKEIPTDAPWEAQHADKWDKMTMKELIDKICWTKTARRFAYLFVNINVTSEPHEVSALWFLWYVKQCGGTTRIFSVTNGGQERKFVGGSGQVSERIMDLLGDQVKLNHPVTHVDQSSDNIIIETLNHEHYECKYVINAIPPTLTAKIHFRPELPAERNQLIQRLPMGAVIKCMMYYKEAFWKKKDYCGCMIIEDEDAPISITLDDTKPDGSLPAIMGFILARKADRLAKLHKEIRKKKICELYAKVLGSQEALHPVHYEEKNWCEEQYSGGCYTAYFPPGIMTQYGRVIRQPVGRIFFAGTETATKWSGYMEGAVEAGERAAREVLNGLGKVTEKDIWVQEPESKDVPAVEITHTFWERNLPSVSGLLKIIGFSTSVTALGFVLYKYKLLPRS

[8] = biological target: Cholinesterase (Equus caballus) (UniProt P81908); assay: Inhibition of horse serum BuChE at 3 uM using butyrylthiocholine iodide as substrate preincubated for 15 mins followed by substrate addition measured after 10 mins by spectrophotometry based-Ellman's method
[9] = Antioxidant activity assessed as ABTS radical scavenging activity measured after 12 to 16 hrs; format: functional
How it was run: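 ABTS radical cation generated from 7 mM ABTS with 2.45 mM potassium persulphate, 12-16 h dark at room temperature, then diluted with methanol to A734 0.700 ± 0.02. Sample mixed with ABTS solution, 30 min at room temperature, absorbance read at 734 nm. IC50 = concentration scavenging 50% of radicals; trolox reference.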

[10] = biological target: T1, Amine oxidase [flavin-containing] B
[11] = Antioxidant activity assessed as cupric ion reducing activity after 30 mins by CUPRAC assay; format: functional
How it was run: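 Sample mixed with CuCl2 (10 mM), neocuproine (7.5 mM) and NH4Ac buffer (1 M, pH 7.0) stock reagents; blank lacks CuCl2. Absorbance at 450 nm after 30 min at room temperature, blank subtracted. Expressed as EC50.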

Chain of Cholinesterase (Equus caballus) (P81908 whole entry): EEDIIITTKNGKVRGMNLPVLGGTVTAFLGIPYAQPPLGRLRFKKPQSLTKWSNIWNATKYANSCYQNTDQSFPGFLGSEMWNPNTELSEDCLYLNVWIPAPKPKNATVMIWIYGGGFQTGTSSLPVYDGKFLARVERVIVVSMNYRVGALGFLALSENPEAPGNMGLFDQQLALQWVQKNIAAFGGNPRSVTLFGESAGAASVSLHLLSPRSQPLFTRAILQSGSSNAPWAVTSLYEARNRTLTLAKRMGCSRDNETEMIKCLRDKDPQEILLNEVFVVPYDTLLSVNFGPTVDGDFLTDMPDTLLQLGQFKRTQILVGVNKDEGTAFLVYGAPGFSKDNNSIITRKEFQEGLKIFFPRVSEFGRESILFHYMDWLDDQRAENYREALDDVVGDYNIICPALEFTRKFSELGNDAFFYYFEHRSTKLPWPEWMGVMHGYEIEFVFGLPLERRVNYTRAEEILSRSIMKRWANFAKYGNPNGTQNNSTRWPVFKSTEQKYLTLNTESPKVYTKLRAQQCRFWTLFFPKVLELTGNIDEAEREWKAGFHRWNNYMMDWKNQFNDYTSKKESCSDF

Row | Structure (SMILES) | Activity [1] [%] | Ki [2] [µM] | EC50 [3] [µM] | Activity [4] [%] | EC50 [5] [µM] | IC50 [6] [µM] | IC50 [7] [µM] | inhibition [8] [%] | IC50 [9] [µM] | IC50 [10] [µM] | EC50 [11] [µM]
1 | C/C(=N/Nc1nc(-c2cccc([N+](=O)[O-])c2)cs1)C1CC1 | 91 | 0.0073 | 1470 | 46 | 470 | 1260 | 2.66 | 12.8 | 1060 | 0.0053 | 530
2 | CCCC/C(C)=N\Nc1nc(-c2cccc([N+](=O)[O-])c2)cs1 |  |  | 1460 |  | 370 | 1180 | 6.33 | 11.3 | 1060 | 0.118 | 520
3 | C/C(=N/Nc1nc(-c2cccc([N+](=O)[O-])c2)cs1)C1CCCCC1 |  |  | 1190 |  | 670 | 1350 | 29.1 | 6.22 | 1050 | 0.0072 | 610
4 | CC/C(C)=N\Nc1nc(-c2cccc([N+](=O)[O-])c2)cs1 |  |  | 1650 |  | 420 | 1180 | 20.5 | 12.1 | 1040 | 0.351 | 580
5 | CCC(CC)=NNc1nc(-c2cccc([N+](=O)[O-])c2)cs1 |  |  | 1100 |  | 340 | 1130 | 24.3 | 7.45 | 1040 | 0.053 | 460
6 | CCCC/C(CC)=N\Nc1nc(-c2cccc([N+](=O)[O-])c2)cs1 |  |  | 1560 |  | 410 | 1260 | 6.03 | 10 | 1040 | 0.182 | 550
7 | C=CCC/C(C)=N\Nc1nc(-c2cccc([N+](=O)[O-])c2)cs1 |  |  | 1150 |  | 330 | 1210 | 3.99 | 6.35 | 1040 | 0.101 | 460
8 | CCCCCC/C(C)=N\Nc1nc(-c2cccc([N+](=O)[O-])c2)cs1 |  |  | 1240 |  | 390 | 1150 | 10.9 | 9.54 | 1110 | 0.626 | 530
9 | O=[N+]([O-])c1cccc(-c2csc(NN=C3CCCCCC3)n2)c1 |  |  | 1230 |  | 420 | 1220 | 1.59 | 7.11 | 1070 | 0.0086 | 410
10 | CC1CCC(=NNc2nc(-c3cccc([N+](=O)[O-])c3)cs2)CC1 (stereo not given) |  |  | 1130 |  | 390 | 1180 | 4.25 | 4.87 | 1090 | 0.237 | 390
11 | CCC/C(CC)=N\Nc1nc(-c2cccc([N+](=O)[O-])c2)cs1 |  |  | 1250 |  | 390 | 1230 | 4.86 | 11 | 1040 | 0.189 | 530
12 | CC(C)=NNc1nc(-c2cccc([N+](=O)[O-])c2)cs1 |  |  | 1750 |  | 340 | 1160 | 1.07 | 12.8 | 1070 | 0.716 | 510
13 | CCC/C(C)=N\Nc1nc(-c2cccc([N+](=O)[O-])c2)cs1 |  |  | 1200 |  | 450 | 1200 | 38 | 5.16 | 1040 | 0.055 | 550
14 | O=[N+]([O-])c1cccc(-c2csc(NN=C3CCCCC3)n2)c1 |  |  | 1430 |  | 330 | 1200 | 2.56 | 8.41 | 1100 | 0.047 | 320
15 | C/C(CC(C)C)=N/Nc1nc(-c2cccc([N+](=O)[O-])c2)cs1 |  |  | 1130 |  | 420 | 1350 | 4.41 | 8.98 | 1050 | 0.012 | 570
16 | O=[N+]([O-])c1cccc(-c2csc(NN=C3CCCCCCC3)n2)c1 |  |  | 1220 |  | 390 | 1280 | 1.82 | 7.64 | 1090 | 0.01 | 440
17 | COc1ccc2c3c1O[C@H]1C[C@@H](O)C=C[C@@]31CCN(C)C2 |  |  |  |  |  |  |  | 13.6 |  |  | 
18 | Cc1c(C)c2c(c(C)c1O)CCC(C)(C(=O)O)O2 (stereo not given) [TROLOX] |  |  | 1130 |  | 160 | 400 |  |  | 660 |  | 240
19 | O=[N+]([O-])c1cccc(-c2csc(NN=C3CCCC3)n2)c1 |  |  | 1340 |  | 400 | 1180 | 3.46 | 12.4 | 1100 | 0.095 | 510
